Data on 14 molecules can be found in PubChem BioAssay.

Calls of active or inactive are those of the source.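 Rule for the calls, unless noted: active = viability loss from added drug above about 55%, and viability with drug at most 40%, in both replicates (limit read from the data, passing the limit was not always enough); inconclusive = both conditions met in only one replicate; inactive = neither replicate meets both conditions.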

The nature of test [1]: Her2 expression decrease, cell viability multiplex – SKBR3 breast tumor cells, AlphaScreen, ATP viability, primary screen (AID 461;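 active = Her2 level under about 52% in both replicate screens, with viability over 70% of control, limit read from the data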;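 for Her2 level: lower value means less Her2 protein in the cells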;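 for viability: percent of carrier control wells set as 100% viability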). As to conditions: SKBR3 Her2 protein level, 18-24 h, measured here: SKBR3 viability, ATP luminescence, at 10 µM.
In test [2] the target is Receptor tyrosine-protein kinase erbB-2 (Homo sapiens) (UniProt P04626). The description is as above. As to conditions: 18-24 h, at 10 µM, stronger effect = lower value.
Test [3] in a line: reduced viability of SK-BR-3 breast cancer cells – cell-based, 24 h, human, pilot screen (AID 572;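 active = viability at or below 10% of carrier control in both of two separate runs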;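 note: compound exposure lasted between 18 and 24 h rather than exactly 24 h; 100% = carrier-treated control wells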). As to conditions: SK-BR-3 viability, CellTiter-Glo luminescence, at 10 µM, stronger effect = lower value.
A short description of test [4]: HUVEC growth inhibition – cell-based, human, primary screen (AID 575;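 active = viability at or below 30% in both replicate assays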;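 note: 100% = median of untreated cell wells with 0.1% DMSO on each plate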). To be noted: HUVEC proliferation, CellTiter-Glo luminescence, 72 h; at 10 µM; stronger effect = lower value. The method in brief: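 system = HUVEC primary cells | amount = 1250 cells/well | buffer or medium = supplemented EBM, 2% fetal bovine serum | dosing = single-point 10 µM, DMSO 0.1% final | times = 72 h compound incubation | detection = CTG luminescence | read-out = % viability relative to median vehicle-well signal on each plate | control set = vehicle and MePR control wells | format = collagen-coated 384-well format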

Test [5] is described as follows: H69AR cell proliferation blockers – human, duplicate replicates, primary screen (AID 580;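 active = viability at or under a set limit in both replicates, limit being median viability minus 3 SD, cut at about 48% in these data, passing the limit was not always enough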;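 note: 100% = mean luminescence of untreated wells and 0% = no signal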). To be noted: H69AR lung tumor cells viability, ATP luminescence, 72 h; at 10 µM; stronger effect = lower value.
A short description of test [6]: MRP1 drug-resistance reversers in H69AR cells – cell-based, doxorubicin co-treatment, pilot screen (AID 601). To be noted: CellTiter-Glo, 72 h, at 10 µM; for differential viability (reversal): stronger effect = higher value.
Test [7] in a line: yeast transport mutant growth inhibition pilot in 384-well plates, post-Golgi transport modulator project (AID 636; in the data active = inhibition above about 31%). As to conditions: absorbance 615 nm, about 18 h, stronger effect = higher value.
Test [8] is described as follows: growth suppression of yeast trafficking mutant, preliminary HTS, modulators of trafficking downstream of Golgi apparatus project, 1536-format plate, OD 615 nm (AID 637; in the data active = inhibition above about 30%). To be noted: yeast transport mutant growth, absorbance 615 nm, 18 h; stronger effect = higher value.
Where [9] appears, read: H69AR cells + 2 uM doxorubicin, measured here: viability with 2 uM doxorubicin, stronger effect = lower value.
[10] abbreviates: H69AR cells, compound alone cytotoxicity.

Sequence of Receptor tyrosine-protein kinase erbB-2 (Homo sapiens) (P04626 whole entry, looked up): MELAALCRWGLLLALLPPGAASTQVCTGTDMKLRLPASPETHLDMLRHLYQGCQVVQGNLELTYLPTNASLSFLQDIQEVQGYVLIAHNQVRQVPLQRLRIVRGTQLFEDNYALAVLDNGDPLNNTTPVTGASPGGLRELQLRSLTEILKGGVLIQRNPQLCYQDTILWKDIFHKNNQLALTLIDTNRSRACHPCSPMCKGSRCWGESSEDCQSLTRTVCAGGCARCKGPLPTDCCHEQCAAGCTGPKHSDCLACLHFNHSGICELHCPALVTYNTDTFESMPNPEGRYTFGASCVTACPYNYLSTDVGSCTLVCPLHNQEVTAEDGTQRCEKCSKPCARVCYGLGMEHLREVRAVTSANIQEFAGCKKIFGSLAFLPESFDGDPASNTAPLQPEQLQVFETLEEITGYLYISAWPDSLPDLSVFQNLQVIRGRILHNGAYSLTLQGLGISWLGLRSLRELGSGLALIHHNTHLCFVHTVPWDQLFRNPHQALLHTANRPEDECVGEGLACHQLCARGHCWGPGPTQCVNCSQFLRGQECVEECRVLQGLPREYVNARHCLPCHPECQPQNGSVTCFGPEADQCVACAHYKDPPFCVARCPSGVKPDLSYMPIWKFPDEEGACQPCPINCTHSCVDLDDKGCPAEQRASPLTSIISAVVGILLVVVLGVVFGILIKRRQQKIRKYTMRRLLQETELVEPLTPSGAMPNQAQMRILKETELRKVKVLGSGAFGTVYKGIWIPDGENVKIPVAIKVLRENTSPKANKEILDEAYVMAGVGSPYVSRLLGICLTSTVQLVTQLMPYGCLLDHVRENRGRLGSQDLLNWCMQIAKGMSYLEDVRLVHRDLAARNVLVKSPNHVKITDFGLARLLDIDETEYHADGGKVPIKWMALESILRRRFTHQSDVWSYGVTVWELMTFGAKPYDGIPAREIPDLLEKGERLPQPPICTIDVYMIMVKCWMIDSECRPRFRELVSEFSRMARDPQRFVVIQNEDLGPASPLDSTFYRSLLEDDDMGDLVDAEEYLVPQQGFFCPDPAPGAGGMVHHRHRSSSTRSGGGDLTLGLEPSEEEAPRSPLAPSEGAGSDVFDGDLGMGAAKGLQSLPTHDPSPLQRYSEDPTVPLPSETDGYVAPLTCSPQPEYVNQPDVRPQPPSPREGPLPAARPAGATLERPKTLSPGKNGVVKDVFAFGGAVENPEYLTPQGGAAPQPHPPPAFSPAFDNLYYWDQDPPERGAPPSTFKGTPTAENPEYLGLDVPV

As to `CN(C(=O)c1cc2sccc2n1C)C1CCCCC1`, the viability in test [1] was 91%; in test [3], 91% (inactive); in test [4], 87.7% (inactive); in test [5], 100% (inactive); in test [6] (setting [9]), 85.7%; in test [6] (setting [10]) it was 100%. For the same molecule, the Her2 level in test [2] is 106% (inactive). Moreover, the differential viability (reversal) in test [6] (H69AR cells + 2 uM doxorubicin) is 14.7% (inactive). Further, the inhibition was -7.3% (inactive) in test [7] and -2.13% (inactive) in test [8].
As for `CCCN(CCC)C(=O)C1CCN(c2cc(C)nc3c(-c4ccc(OC)c(OC)c4)c(C)nn23)CC1`, the viability in test [1] is 81.5%; in test [3] it was 81.5% (inactive); in test [4] it was 58.1% (inactive); in test [5], 69.1% (inactive); in test [6] (setting [9]), 25%; in test [6] (setting [10]) it was 69.1%. Also, the Her2 level in test [2] is 88% (inactive). Also, in test [6] (H69AR cells + 2 uM doxorubicin), the differential viability (reversal) was 44% (inactive). In addition, the values for the inhibition in test [7] and in test [8] were -0.13% (inactive) and -5.08% (inactive), respectively.
With `CC(C)CC(c1nnnn1CC1CCCO1)N1CCN(Cc2ccc3c(c2)OCO3)CC1` (stereo not given), the viability was 86.5% in test [1]; 86.5% (inactive) in test [3]; 90% (inactive) in test [4]; 96.7% (inactive) in test [5]; 88.2% in test [6] (setting [9]); 96.7% in test [6] (setting [10]). For the same molecule, the Her2 level in test [2] is 70% (inactive). Also, in test [6] (H69AR cells + 2 uM doxorubicin), the differential viability (reversal) was 8.46% (inactive). The results for the inhibition in test [7] and in test [8] were -6.08% (inactive) and -9.34% (inactive), respectively.
As to `COc1ccc2c(c1)CCc1c(C(=O)N3CCCc4ccccc43)noc1-2`, the viability in test [1] was 98%; in test [3], 98% (inactive); in test [4], 80.8% (inactive); in test [5] it was 81.1% (inactive); in test [6] (setting [9]), 78.1%; in test [6] (setting [10]), 81.1%. Moreover, the Her2 level in test [2] was 87% (inactive). Moreover, the differential viability (reversal) in test [6] (H69AR cells + 2 uM doxorubicin) was 3% (inactive). For the same molecule, the inhibition in test [7] was -6.05% (inactive); in test [8], -8.91% (inactive).
For the molecule `Cc1c(C(=O)NCCC2=CCCCC2)oc2ccc(S(=O)(=O)N3CCC4(CC3)OCCO4)cc12`, the viability in test [1] is 94.5%; in test [3], 94.5% (inactive); in test [4], 49.1% (inactive); in test [5], 48.1% (active); in test [6] (setting [9]) it was 52.4%; in test [6] (setting [10]), 48.1%. In addition, in test [2], the Her2 level is 104% (inactive). Moreover, the differential viability (reversal) in test [6] (H69AR cells + 2 uM doxorubicin) is -4.29% (inactive). In addition, the values for the inhibition in test [7] and in test [8] were -10.8% (inactive) and -11.5% (inactive), respectively.
Regarding `Cc1cc(S(=O)(=O)NC2CCCCC2)ccc1OCC(=O)NCc1ccccn1`, the viability in test [1] is 91.5%; in test [3], 91.5% (inactive); in test [4], 105% (inactive); in test [5], 99.1% (inactive); in test [6] (setting [9]), 92.8%; in test [6] (setting [10]), 99.1%. In test [2], the Her2 level was 84% (inactive). The differential viability (reversal) in test [6] (H69AR cells + 2 uM doxorubicin) is 6.34% (inactive). Also, the inhibition in test [7] was -0.53% (inactive); in test [8], 4.52% (inactive).
Take `COc1ccc(OC)c(NC(=O)CSc2nc3ccccc3c(=O)n2CCNC(C)=O)c1`: the viability was 118% in test [1]; 118% (inactive) in test [3]; 95.4% (inactive) in test [4]; 80.7% (inactive) in test [5]; 16.6% in test [6] (setting [9]); 80.7% in test [6] (setting [10]). In addition, the Her2 level in test [2] was 108% (inactive). Also, in test [6] (H69AR cells + 2 uM doxorubicin), the differential viability (reversal) is 64.1% (active). Moreover, the results for the inhibition in test [7] and in test [8] were -1.58% (inactive) and 0.32% (inactive), respectively.
Take `CCc1ccc(C=NC23CN4CN(CN(C4)C2)C3)s1`: the viability was 108% in test [1]; 108% (inactive) in test [3]; 95.2% (inactive) in test [4]; 105% (inactive) in test [5]; 95.2% in test [6] (setting [9]); 105% in test [6] (setting [10]). The Her2 level in test [2] was 114% (inactive). Also, the differential viability (reversal) in test [6] (H69AR cells + 2 uM doxorubicin) is 9.64% (inactive). In addition, the inhibition in test [7] was 1.17% (inactive); in test [8] it was -3.61% (inactive).
Consider `C=CCOc1nc(N2CCCC2)nc(N2CCCC2)n1`, for which the viability in test [1] was 89%; in test [3], 89% (inactive); in test [4] it was 83.1% (inactive); in test [5] it was 92.7% (inactive); in test [6] (setting [9]), 81.1%; in test [6] (setting [10]), 92.7%. Besides, in test [2], the Her2 level was 91% (inactive). Besides, the differential viability (reversal) in test [6] (H69AR cells + 2 uM doxorubicin) is 11.6% (inactive). The inhibition in test [7] is -3.55% (inactive); in test [8], -2% (inactive).
For the molecule `CCOC(=O)/C=C1\SCC(=O)N1Cc1ccc(Br)cc1`, the viability in test [1] was 112%; in test [3], 112% (inactive); in test [4], 79.5% (inactive); in test [5], 97.3% (inactive); in test [6] (setting [9]) it was 93.3%; in test [6] (setting [10]), 97.3%. For the same molecule, the Her2 level in test [2] is 94% (inactive). Also, the differential viability (reversal) in test [6] (H69AR cells + 2 uM doxorubicin) is 3.96% (inactive). Besides, the inhibition was -7.67% (inactive) in test [7] and 4.13% (inactive) in test [8].
`CN(Cc1cccs1)CC(O)COCc1ccco1` (stereo not given): the viability in test [1] is 107%; in test [3] it was 107% (inactive); in test [4], 109% (inactive); in test [5] it was 90.5% (inactive); in test [6] (setting [9]), 93.9%; in test [6] (setting [10]) it was 90.5%. Also, the Her2 level in test [2] was 91.5% (inactive). Further, the differential viability (reversal) in test [6] (H69AR cells + 2 uM doxorubicin) is -3.35% (inactive). For the same molecule, the inhibition was -3.92% (inactive) in test [7] and 2.22% (inactive) in test [8].
With `Cc1cc(=O)n(-c2ccc3ccccc3n2)[nH]1`, the viability in test [1] was 105%; in test [3], 105% (inactive); in test [4], 53.6% (inactive); in test [5] it was 73.4% (inactive); in test [6] (setting [9]) it was 76.2%; in test [6] (setting [10]) it was 73.4%. Also, the Her2 level in test [2] was 101% (inactive). Also, the differential viability (reversal) in test [6] (H69AR cells + 2 uM doxorubicin) is -2.73% (inactive). Besides, the inhibition is -5.73% (inactive) in test [7] and 11.1% (inactive) in test [8].
`COc1ccc(C2C(C#N)=C(N)OC3=C2C(=O)CC(C)C3)c(OC)c1OC` (stereo not given): the viability in test [1] is 102%; in test [3], 102% (inactive); in test [4] it was 101% (inactive); in test [5], 100% (inactive); in test [6] (setting [9]), 96.6%; in test [6] (setting [10]), 100%. Besides, the Her2 level in test [2] was 134% (inactive). Moreover, the differential viability (reversal) in test [6] (H69AR cells + 2 uM doxorubicin) is 3.42% (inactive). The inhibition in test [7] was 2.86% (inactive); in test [8] it was -4.83% (inactive).
Consider `CN(C)S(=O)(=O)N1CCN(C(=O)N(c2ccccc2)c2ccccc2)CC1`, for which the viability in test [1] is 81.5%; in test [3], 81.5% (inactive); in test [4] it was 99.4% (inactive); in test [5], 97.5% (inactive); in test [6] (setting [9]), 102%; in test [6] (setting [10]), 97.5%. Besides, in test [2], the Her2 level was 154% (inactive). Further, the differential viability (reversal) in test [6] (H69AR cells + 2 uM doxorubicin) is -4.56% (inactive). Besides, the inhibition in test [7] is 1.28% (inactive); in test [8], 12.7% (inactive).
